1 molecule from ChEMBL document CHEMBL4765239, “Discovery of a Novel Highly Selective Histamine H4 Receptor Antagonist for the Treatment of Atopic Dermatitis” (J Med Chem, 2018) can be followed below.

The source made the active and inactive calls. No cut-off for these calls is given here.

The subject of data set [1] is Mus musculus. The experiment in a line: Antiinflammatory activity in oxazolone-induced Balb/c mouse model of atopic dermatitis assessed as reduction of epidermal thicken in skin lesions at 50 mg/kg, po BID administered 30 mins prior to oxazolone challenge for 3 weeks by hematoxylin and eosin staining based histopathological analysis. Format: functional, organism-based. Put shortly: (§1)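 Female BALB/c mice (n=8), abdomen shaved. Sensitized on day 0 with topical 1% oxazolone (50 µL) in acetone/corn oil 4:1. From day 7, right ear challenged with 0.2% oxazolone (25 µL) 3 times weekly; left ear got vehicle. Oral dosing twice daily, 30 min before challenge, for 3 weeks. Scratching counted for 1 h after challenge on day 25. Ear thickness measured; ear fixed in 4% paraformaldehyde, 3 µm paraffin sections stained with H&E for epidermal thickness. Mean ± S.E.M., t-test.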

Data set [2] concerns Mus musculus. Kind of data set: Antiinflammatory activity in oxazolone-induced Balb/c mouse model of atopic dermatitis assessed as reduction of ear thickness at 50 mg/kg, po BID administered 30 mins prior to oxazolone challenge for 3 weeks and measured on day 27. Format: functional, organism-based. The procedure, abridged: as §1
In data set [3] the target is T1, Histamine H4 receptor (Mus musculus, UniProt Q91ZY2).
T1 sequence (Q91ZY2 whole entry): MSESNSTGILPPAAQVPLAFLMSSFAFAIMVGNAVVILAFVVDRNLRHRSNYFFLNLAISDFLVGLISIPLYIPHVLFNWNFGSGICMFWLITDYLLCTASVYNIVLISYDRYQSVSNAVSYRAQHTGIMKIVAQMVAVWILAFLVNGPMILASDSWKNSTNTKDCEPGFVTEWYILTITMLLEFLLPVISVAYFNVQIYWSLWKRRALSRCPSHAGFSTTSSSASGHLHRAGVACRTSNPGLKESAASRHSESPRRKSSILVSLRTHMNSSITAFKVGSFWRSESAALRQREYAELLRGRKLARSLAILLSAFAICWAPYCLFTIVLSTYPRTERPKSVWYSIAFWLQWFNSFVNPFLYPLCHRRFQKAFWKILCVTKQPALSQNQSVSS
The experiment in a line: Antagonist activity at recombinant mouse histamine H4 receptor expressed in CHO-K1 cells assessed as inhibition of R-alpha-methylhistamine induced stimulation of [35S]-GTPgammaS binding by scintillation proximity assay. Format: functional, cell membranes, Cell membrane. The procedure, abridged: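 GTPγ35S binding on recombinant mouse H4R, run by an outside contractor. R-α-methylhistamine served as reference agonist and thioperamide as reference antagonist.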
In general terms: GTPγS is a poorly hydrolysed GTP analogue; its binding reports G protein activation.

Data set [4] is described as follows: Protein binding in human plasma. Format: ADME, cell-free. To be noted: read-out: PPB (converted).
The nature of data set [5]: Tmax in ICR mouse at 2 mg/kg, po measured upto 24 hrs by LC-MS/MS analysis. Format: ADME, organism-based. To be noted: in vivo. Put shortly:
(§2)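 Female ICR mice, n=3 per group, given test compound orally. Blood sampled at 0.5, 1, 2, 4, 7 and 24 h post dose; plasma levels quantified by LC-MS/MS. Parameters from non-compartmental analysis.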

The test system of data set [6] is Mus musculus. Kind of data set: Anti-pruritus activity in ICR mouse with histamine-induced itching assessed as reduction of scratching bouts at 10 mg/kg, po administered 30 mins prior to histamine challenge and measured upto 20 mins. Format: functional. More on the design: scale not given: the % may be the effect or the level left. The note with it: time 50 min. The procedure, abridged: (§3)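 Female ICR mice (n=8-10 per group), back skin clipped 24 h before. Oral dose in 20% hydroxypropyl-β-cyclodextrin given 30 min before intradermal pruritogen in saline: histamine 300 nmol, substance P 100 nmol or C48/80 100 µg. Scratching bouts counted from video for 20 min after injection. Mean ± S.E.M., Student's t-test.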

The nature of data set [7]: Cmax in ICR mouse at 10 mg/kg, po measured upto 24 hrs by LC-MS/MS analysis. Format: ADME, organism-based. More on the design: route oral, dose 10 mg/kg, time <=24. To be noted: in vivo. The procedure, abridged:
as §2

Data set [8] is described as follows: AUC (all) in ICR mouse at 50 mg/kg, po measured upto 24 hrs by LC-MS/MS analysis. Format: ADME, organism-based. Also noted: route oral, dose 50 mg/kg, time <=24. The note with it: in vivo. The procedure, abridged: as §2
Data set [9] has as its target Histamine H1 receptor (Homo sapiens) (UniProt P35367). The experiment in a line: Displacement of [3H]pyrilamine from recombinant human histamine H1 receptor after 60 mins by scintillation counting analysis. For orientation: Loss of bound radioactivity is the signal in a displacement assay; it reports binding, not function.
Data set [10] relates to Mus musculus. Kind of data set: Anti-pruritus activity in ICR mouse with substance P-induced itching assessed as reduction of scratching bouts at 50 mg/kg, po administered 30 mins prior to […] and measured upto 20 mins. Format: functional, organism-based. The note with it: time 50.0 min. Put shortly:
as §3

The target of data set [11] is Histamine H4 receptor (Homo sapiens, UniProt Q9H3N8). Kind of data set: Displacement of [3H]-histamine from recombinant human histamine H4 receptor expressed in CHO-K1 cell membranes measured after 30 mins by microbeta scintillation counting method. Also noted: species or system Cell membrane.
Chain of Histamine H4 receptor (Homo sapiens, UniProt Q9H3N8) (Q9H3N8 whole entry): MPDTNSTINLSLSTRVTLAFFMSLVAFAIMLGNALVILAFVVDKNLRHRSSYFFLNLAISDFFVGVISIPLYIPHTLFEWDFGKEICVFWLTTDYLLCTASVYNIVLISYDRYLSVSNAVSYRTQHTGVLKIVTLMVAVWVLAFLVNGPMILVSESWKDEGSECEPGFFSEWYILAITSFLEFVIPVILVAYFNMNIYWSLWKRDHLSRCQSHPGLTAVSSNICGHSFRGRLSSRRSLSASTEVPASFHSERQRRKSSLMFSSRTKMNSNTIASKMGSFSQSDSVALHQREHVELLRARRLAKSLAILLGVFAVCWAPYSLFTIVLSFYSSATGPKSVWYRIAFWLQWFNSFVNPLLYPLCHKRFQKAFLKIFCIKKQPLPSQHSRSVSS
Data set [12] can be described thus: Protein binding in mouse plasma. Format: ADME, cell-free. To be noted: read-out: PPB (converted).
Data set [13] deals with T1, Histamine H4 receptor. Kind of data set: Displacement of [3H]-histamine from recombinant mouse histamine H4 receptor expressed in CHO-K1 cell membranes measured after 30 mins by microbeta scintillation counting method. Also noted: species or system Cell membrane. Put shortly: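 Competitive binding on CHO-K1 membranes expressing human H3R ([3H]Nα-methylhistamine) or mouse H4R ([3H]histamine). Run in 50 mM Tris-HCl pH 7.4 for 30 min at 27 °C, then filtered onto 0.5% PEI-treated glass fiber and washed three times with ice-cold buffer. Bound radioactivity read by liquid scintillation counting.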

Data set [14] has as its target Histamine H2 receptor (Homo sapiens) (UniProt P25021). The experiment in a line: Displacement of [125I]-aminopotentidine from recombinant human histamine H2 receptor after 120 mins by radiometric scintillation counting analysis.
Data set [15] can be described thus: AUC (all) in ICR mouse at 2 mg/kg, po measured upto 24 hrs by LC-MS/MS analysis. Format: ADME, organism-based. Also noted: route oral, dose 2 mg/kg, time <=24. To be noted: in vivo. Put shortly: as §2
The nature of data set [16]: Tmax in ICR mouse at 50 mg/kg, po measured upto 24 hrs by LC-MS/MS analysis. Format: ADME, organism-based. The note with it: in vivo. The procedure, abridged: as §2
Data set [17] can be described thus: AUC (all) in ICR mouse at 10 mg/kg, po measured upto 24 hrs by LC-MS/MS analysis. Format: ADME, organism-based. Also noted: route oral, dose 10 mg/kg, time <=24. The note with it: in vivo. Put shortly: as §2
The target in another data set is Histamine H3 receptor (Homo sapiens, UniProt Q9Y5N1). The experiment in a line: Displacement of [3H]-N-alpha-methylhistamine from recombinant human histamine H3 receptor after 60 mins by radiometric scintillation counting analysis.
Chain of Histamine H3 receptor (Q9Y5N1 whole entry): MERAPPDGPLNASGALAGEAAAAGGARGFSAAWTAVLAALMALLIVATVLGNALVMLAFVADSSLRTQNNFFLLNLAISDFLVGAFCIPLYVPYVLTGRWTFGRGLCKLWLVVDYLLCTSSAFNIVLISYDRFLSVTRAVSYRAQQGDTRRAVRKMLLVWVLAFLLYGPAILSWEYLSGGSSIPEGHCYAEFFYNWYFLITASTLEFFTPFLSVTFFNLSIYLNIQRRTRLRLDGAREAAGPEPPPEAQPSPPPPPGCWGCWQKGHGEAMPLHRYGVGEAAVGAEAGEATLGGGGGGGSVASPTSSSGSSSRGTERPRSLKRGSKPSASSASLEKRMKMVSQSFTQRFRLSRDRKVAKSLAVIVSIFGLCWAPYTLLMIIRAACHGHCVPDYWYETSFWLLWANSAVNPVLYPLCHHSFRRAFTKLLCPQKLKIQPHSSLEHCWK
Data set [18] is described as follows: Cmax in ICR mouse at 2 mg/kg, po measured upto 24 hrs by LC-MS/MS analysis. Format: ADME, organism-based. More on the design: route oral, dose 2 mg/kg, time <=24. The note with it: in vivo. Put shortly: as §2
The test system of data set [19] is Mus musculus. The experiment in a line: Anti-pruritus activity in ICR mouse with histamine-induced itching assessed as reduction of scratching bouts at 50 mg/kg, po administered 30 mins prior to histamine challenge and measured upto 20 mins. Format: functional. The note with it: 50 min. Put shortly:
as §3

For data set [20], the system named is Mus musculus. Kind of data set: Anti-pruritus activity in ICR mouse with histamine-induced itching assessed as reduction of scratching bouts administered orally 30 mins prior to histamine challenge and measured upto 20 mins. Format: functional, organism-based. The note with it: dose 2-50 mg/kg, time 50.0 min.
Data set [21] concerns Mus musculus. Kind of data set: Anti-pruritus activity in oxazolone-induced Balb/c mouse model of atopic dermatitis assessed as reduction of scratching bouts at 50 mg/kg, po BID administered 30 mins prior to oxazolone challenge for 3 weeks and measured on day 25. Format: functional, organism-based. The procedure, abridged: as §1
Data set [22] is described as follows: Tmax in ICR mouse at 10 mg/kg, po measured upto 24 hrs by LC-MS/MS analysis. Format: ADME, organism-based. To be noted: in vivo. Put shortly: as §2
Data set [23] is described as follows: Cmax in ICR mouse at 50 mg/kg, po measured upto 24 hrs by LC-MS/MS analysis. Format: ADME, organism-based. More on the design: route oral, dose 50 mg/kg, time <=24. The note with it: in vivo. Put shortly:
as §2

Chain of Histamine H1 receptor (Homo sapiens) (P35367 whole entry): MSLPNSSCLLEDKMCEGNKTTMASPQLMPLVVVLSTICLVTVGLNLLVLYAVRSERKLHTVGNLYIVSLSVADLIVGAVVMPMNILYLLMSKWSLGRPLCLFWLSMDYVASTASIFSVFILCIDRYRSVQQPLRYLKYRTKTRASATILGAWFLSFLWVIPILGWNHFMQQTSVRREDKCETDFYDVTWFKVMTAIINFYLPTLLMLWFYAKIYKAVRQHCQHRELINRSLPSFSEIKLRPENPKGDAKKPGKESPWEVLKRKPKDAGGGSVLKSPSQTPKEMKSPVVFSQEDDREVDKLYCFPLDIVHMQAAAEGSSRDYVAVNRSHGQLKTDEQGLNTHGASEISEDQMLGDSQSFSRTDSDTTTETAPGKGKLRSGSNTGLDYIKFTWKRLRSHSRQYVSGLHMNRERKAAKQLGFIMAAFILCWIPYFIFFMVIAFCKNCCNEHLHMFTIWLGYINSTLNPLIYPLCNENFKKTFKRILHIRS
Chain of Histamine H2 receptor (Homo sapiens) (P25021 whole entry): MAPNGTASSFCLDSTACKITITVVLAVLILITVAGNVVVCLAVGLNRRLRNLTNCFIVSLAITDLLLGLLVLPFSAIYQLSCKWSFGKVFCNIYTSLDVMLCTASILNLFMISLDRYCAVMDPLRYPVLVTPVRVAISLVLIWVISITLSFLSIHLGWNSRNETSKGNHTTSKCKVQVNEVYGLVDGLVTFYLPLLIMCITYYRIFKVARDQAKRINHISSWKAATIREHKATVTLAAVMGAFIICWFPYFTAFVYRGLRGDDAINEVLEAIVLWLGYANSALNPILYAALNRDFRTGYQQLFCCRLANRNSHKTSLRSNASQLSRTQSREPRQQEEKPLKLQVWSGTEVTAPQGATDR

One may read the IC50 as the concentration that inhibits the measured activity by half. As a reminder, the Tmax is the time from dosing to the highest level. Broadly, the Cmax is the peak of the concentration-time curve. Broadly, the AUC is concentration integrated over time. As usually defined, the inhibition in vivo is the change of the read-out against control, counted positive when it falls. Take `CNC1CN(c2nc3ncc(Br)cc3n3nnnc23)C1`: the result in the data set with Mus musculus [1], in the data set on Mus musculus [2], with Mus musculus [10] and with Mus musculus [21] was Active. Besides, the values for the IC50 on Histamine H4 receptor [3], on Histamine H4 receptor [11] and on Histamine H4 receptor [13] were 690 nM, 27 nM and 290 nM, respectively. Further, the fraction unbound in [4] is 0.265; in data set [12], 0.348. Besides, the Tmax in data set [5], in data set [16] and in [22] was 30 min in each case. Also, the values for the Activity entry in the data set with Mus musculus [6] and with Mus musculus [20] were “<=50%” and “Dose-dependent effect”, respectively. For the same molecule, the Cmax stood at 1820 ng/mL in data set [7], 180 ng/mL in data set [18] and 7690 ng/mL in data set [23]. For the same molecule, the AUC at 24 h in [8] came to 62600 ng·h/mL; in data set [15], 251 ng·h/mL; in data set [17], 5400 ng·h/mL. Also, the outcome (in [9]; in data set [14]; at Histamine H3 receptor) was inactive. Moreover, the inhibition in vivo at 50 mg/kg with Mus musculus [19] was 100%.
